Measured values as given in ChEMBL document CHEMBL1671650, “In vitro activity and preclinical profile of TMC435350, a potent hepatitis C virus protease inhibitor” (Antimicrob Agents Chemother, 2009).
Active and inactive are the calls of the source. The rule behind the calls is not given here.

Key:
[1] = tested on: Hepatitis C virus; test: Antiviral activity against HCV 1b infected in human HuH7 cells assessed as effect on cell viability upto 5 weeks; format: functional, organism-based; details: Hepacivirus hominis; genotype 1b; Huh-7
[2] = tested on: West Nile virus; test: Antiviral activity against West Nile virus NY99/1 infected in green monkey Vero cells inhibition of virus-induced cytopathic effect at 10 to 100 uM; format: functional, organism-based
Procedure, shortened: (§1)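 Cytopathic effect inhibition assay: BVDV-NADL in MDCK cells; WNV-NY99/1 in Vero cells. Highest concentration tested 10 to 100 μM.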

[3] = tested on: Bovine viral diarrhea virus 1; test: Antiviral activity against Bovine viral diarrhea virus 1 NADL infected in […] cells inhibition of virus-induced cytopathic effect at 10 to 100 uM; format: functional, organism-based; procedure, shortened: as §1
[4] = tested on: Yellow fever virus; test: Antiviral activity against Yellow fever virus 17D infected in green monkey veroE6 cells inhibition of virus-induced cytopathic effect at 10 to 100 uM; format: functional, organism-based; details: Vero
Procedure, shortened: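 Virus-induced cytopathic effect inhibition assay in VeroE6 cells with YFV-17D, with a known positive control in each run; tested up to a top concentration in the 10–100 µM range.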

[5] = tested on: Human immunodeficiency virus 1; test: Antiviral activity against Human immunodeficiency virus 1 3b infected in human MT4 cells at 10 to 100 uM; format: functional, organism-based
Procedure, shortened: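 HIV-1 IIIB in MT-4 cells, enhanced green fluorescent protein-based read-out. Highest concentration tested 10 to 100 μM.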

[6] = tested on: Hepatitis B virus; test: Antiviral activity against Hepatitis B virus infected in human HepG2.2.15 cells at 10 to 100 uM by quantitative PCR; format: functional, organism-based; details: HepG2 2.2.15
Procedure, shortened: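 HBV replication in HepG2.2.15 cells, measured by quantitative PCR. Highest concentration tested 10 to 100 μM.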

[7] = tested on: Respiratory syncytial virus; test: Antiviral activity against Respiratory syncytial virus infected in human HeLa cells at 10 to 100 uM; format: functional, organism-based
Procedure, shortened: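 RSV (LO strain) in HeLa/M cells, tetrazolium-based colorimetric read-out. Highest concentration tested 10 to 100 μM.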

[8] = tested on: Hepatitis C virus; test: Antiviral activity against HCV 1b infected in human HuH7 cells assessed as log reduction in viral RNA level at 5 nM after 9 days by qRT-PCR; format: functional, organism-based; details: Hepacivirus hominis, genotype 1b, Huh-7
Procedure, shortened: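 Nine-day assay: replicon cells at 500 cells/well without G418, compound alone or with IFN-α. Medium with compounds refreshed every 3 days; cells harvested on days 3, 6 and 9 at 37°C, 5% CO2. HCV RNA measured by qRT-PCR and normalized to RPL13A.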

[9] = tested on: Hepatitis C virus; test: Antiviral activity against Hepatitis C virus in presence of 1 mg/ml alpha-1 acid glycoprotein
[10] = tested on: Hepatitis C virus; test: Antiviral activity against Hepatitis C virus in presence of 40 mg/ml human serum albumin
[11] = tested on: Hepatitis C virus; test: Antiviral activity against Hepatitis C virus in presence of 1 mg/ml alpha-1 acid glycoprotein and 40 mg/ml human serum albumin
[12] = tested on: Hepatitis C virus; test: Antiviral activity against Hepatitis C virus in presence of 40% human serum
[13] = tested on: Plasma; test: Initial plasma concentration in Sprague-Dawley rat at 4 mg/kg, iv; format: ADME, organism-based; set-up: dose 4 mg/kg, route intravenous; details: in vivo
Procedure, shortened: (§2)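 Male SPF Sprague-Dawley rats (200–300 g), n=3. Single slow i.v. tail-vein bolus at 4 mg/kg (2 ml/kg) in 20% hydroxypropyl-β-cyclodextrin, pH 8.0. Plasma sampled 7 min to 31 h, measured by LC-MS/MS (LLOQ 1 ng/ml). Noncompartmental analysis.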

[14] = Cmax in Sprague-Dawley rat plasma at 40 mg/kg, po upto 31 hrs by liquid chromatography-tandem mass spectrometry; format: ADME, organism-based; set-up: dose 40 mg/kg, route oral
Procedure, shortened: (§3)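 Male SPF Sprague-Dawley rats (200–300 g), three per group. Oral gavage at 40 mg/kg (2 ml/kg) in TPGS–PEG400 solution. Plasma sampled 0.5–31 h, measured by LC-MS/MS (LLOQ 1 ng/ml). Noncompartmental analysis.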

[15] = Tmax in Sprague-Dawley rat plasma at 40 mg/kg, po upto 31 hrs; format: ADME, organism-based; set-up: dose 40 mg/kg, route oral; procedure, shortened: as §3
[16] = Half life (8 to 24 hrs) in Sprague-Dawley rat plasma at 40 mg/kg, po; format: ADME, organism-based; set-up: dose 40 mg/kg, route oral; procedure, shortened: as §3
[17] = AUC (0 to 24 hrs) in Sprague-Dawley rat at 40 mg/kg, po; format: ADME, organism-based; set-up: time < 24 hr, dose 40 mg/kg, route oral; details: plasma
Procedure, shortened: (§4)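 Male specific-pathogen-free Sprague-Dawley rats (200-300 g), three per group; single gastric intubation of vitamin E TPGS-polyethylene glycol 400 solution at 2 ml/kg. Plasma taken from orbital plexus at 0.5, 1, 2, 4, 8, 24 and 31 h; LC-MS/MS (LLOQ 1 ng/ml); noncompartmental analysis; rats fed and watered ad libitum.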

[18] = AUC (0 to infinity) in Sprague-Dawley rat at 40 mg/kg, po; format: ADME, organism-based; set-up: dose 40 mg/kg, route oral; details: plasma, read-out: AUBC; procedure, shortened: as §4
[19] = Absolute bioavailability in Sprague-Dawley rat at 40 mg/kg, po; format: ADME, organism-based; details: in vivo
Procedure, shortened: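 Male SPF Sprague-Dawley rats (200–300 g, n = 3/group). Oral gavage at 40 mg/kg in vitamin E TPGS–PEG 400 solution (2 ml/kg); i.v. reference was a 4 mg/kg tail-vein slow bolus in 20% hydroxypropyl-β-cyclodextrin, pH 8.0. Plasma sampled up to 31 h and assayed by LC-MS/MS (LLOQ 1 ng/ml). Noncompartmental analysis; Fabs = dose-normalized mean AUC0-∞ p.o./i.v.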

[20] = Total plasma clearance in Sprague-Dawley rat at 4 mg/kg, iv; format: ADME, organism-based; set-up: dose 4 mg/kg, route intravenous; procedure, shortened: as §2
[21] = Apparent volume of distribution at steady-state in Sprague-Dawley rat at 4 mg/kg, iv; format: ADME, organism-based; set-up: dose 4 mg/kg, route intravenous; details: in vivo; procedure, shortened: as §2
[22] = Half life (8 to 24 hrs) in Sprague-Dawley rat plasma at 4 mg/kg, iv; format: ADME, organism-based; set-up: dose 4 mg/kg, route intravenous; procedure, shortened: as §2
[23] = AUC (0 to 24 hrs) in Sprague-Dawley rat at 4 mg/kg, iv; format: ADME, organism-based; set-up: time < 24 hr, dose 4 mg/kg, route intravenous; details: plasma
Procedure, shortened: (§5)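 Male specific-pathogen-free Sprague-Dawley rats (200-300 g), n = 3; single slow tail-vein bolus of 20% 2-hydroxypropyl-β-cyclodextrin formulation (pH 8.0) at 2 ml/kg. Plasma sampled from orbital plexus at 7 min, 20 min, 1, 3, 8, 24 and 31 h; LC-MS/MS (LLOQ 1 ng/ml); noncompartmental analysis of individual plasma profiles.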

[24] = AUC (0 to infinity) in Sprague-Dawley rat at 4 mg/kg, iv; format: ADME, organism-based; set-up: time infinity, dose 4 mg/kg, route intravenous; details: plasma; procedure, shortened: as §5
[25] = Ratio of AUC (0 to 31 hrs) in Sprague-Dawley rat small intestine to AUC (0 to 31 hrs) in Sprague-Dawley rat plasma at 40 mg/kg, po administered as single dose; format: ADME, organism-based; set-up: dose 40 mg/kg, route oral; details: read-out: Ratio AUC
Procedure, shortened: (§6)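 Male specific-pathogen-free Sprague-Dawley rats (200–300 g), three per group, single gastric intubation at 2 ml/kg of a vitamin E TPGS–PEG 400 solution; food and water ad libitum. Plasma sampled 30 min to 31 h; tissues dissected from oral groups. LC-MS/MS (LLOQ 1 ng/ml plasma, 5 ng/g tissue); noncompartmental analysis; ratios from mean of three rats.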

[26] = Ratio of AUC (0 to 31 hrs) in Sprague-Dawley rat large intestine to AUC (0 to 31 hrs) in Sprague-Dawley rat plasma at 40 mg/kg, po administered as single dose; format: ADME, organism-based; set-up: dose 40 mg/kg, route oral; details: read-out: Ratio AUC; procedure, shortened: as §6
[27] = Ratio of AUC (0 to 31 hrs) in Sprague-Dawley rat liver to AUC (0 to 31 hrs) in Sprague-Dawley rat plasma at 40 mg/kg, po administered as single dose; format: ADME, organism-based; set-up: dose 40 mg/kg, route oral; details: read-out: Ratio AUC; procedure, shortened: as §6
[28] = Ratio of AUC (0 to 31 hrs) in Sprague-Dawley rat kidney to AUC (0 to 31 hrs) in Sprague-Dawley rat plasma at 40 mg/kg, po administered as single dose; format: ADME, organism-based; set-up: dose 40 mg/kg, route oral; procedure, shortened: as §6
[29] = Ratio of AUC (0 to 31 hrs) in Sprague-Dawley rat adrenal gland to AUC (0 to 31 hrs) in Sprague-Dawley rat plasma at 40 mg/kg, po administered as single dose; format: ADME, organism-based; set-up: dose 40 mg/kg, route oral; procedure, shortened: as §6

Compound: COc1ccc2c(O[C@@H]3C[C@H]4C(=O)N[C@]5(C(=O)NS(=O)(=O)C6CC6)C[C@H]5/C=C\CCCCN(C)C(=O)[C@@H]4C3)cc(-c3nc(C(C)C)cs3)nc2c1C [SIMEPREVIR]
- Activity [1]: inactive
- Activity [2]: inactive
- Activity [3]: inactive
- Activity [4]: inactive
- Activity [5]: inactive
- Activity [6]: inactive
- Activity [7]: inactive
- Activity [8]: Active
- EC50 [9]: 11.4 nM
- EC50 [10]: 14.1 nM
- EC50 [11]: 14.6 nM
- EC50 [12]: 11.2 nM
- Cp [13]: 3560 ng/mL
- Cmax [14]: 1430 ng/mL
- Tmax [15]: 2 h
- half-life [16]: 2.6 h
- AUC(0-t) at 24 h [17]: 7740 ng·h/mL
- AUC [18]: 7750 ng·h/mL
- bioavailability [19]: 44%
- clearance [20]: 38.3 mL/min/kg
- Vd [21]: 5.3 L/kg
- half-life [22]: 4 h
- AUC(0-t) at 24 h [23]: 1740 ng·h/mL
- AUC(0-inf) [24]: 1750 ng·h/mL
- Kp [25]: 128
- Kp [26]: 29
- Kp [27]: 39
- Kp [28]: 0.5
- Kp [29]: 0.5
